One data set concerns the target Cannabinoid receptor 1 (Homo sapiens, UniProt P21554). Description: biochemical. It is filed as cell-based, HEK293.
The species entered for another data set is Homo sapiens. As to the kind of experiment: Selectivity ratio of Ki for human CB1 receptor to Ki for human CB2 receptor.
In data set [1] the target is T1, Cannabinoid receptor 2 (Homo sapiens, UniProt P34972). As to the kind of experiment: Displacement of [3H]CP-55940 from human CB2 receptor expressed in HEK cells. The format is cell-based, HEK293.
T1 sequence (P34972 whole entry): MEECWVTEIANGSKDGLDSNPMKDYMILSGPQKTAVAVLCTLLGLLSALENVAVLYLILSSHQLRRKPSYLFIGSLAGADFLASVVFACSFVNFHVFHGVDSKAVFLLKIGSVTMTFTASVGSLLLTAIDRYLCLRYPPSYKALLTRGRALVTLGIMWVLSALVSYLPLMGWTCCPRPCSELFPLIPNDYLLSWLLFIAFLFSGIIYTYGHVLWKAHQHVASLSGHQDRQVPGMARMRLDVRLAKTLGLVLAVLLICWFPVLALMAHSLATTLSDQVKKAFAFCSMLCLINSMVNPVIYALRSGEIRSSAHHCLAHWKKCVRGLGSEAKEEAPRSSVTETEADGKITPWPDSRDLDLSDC
In data set [2] the test system is Mus musculus. Description: Antinociceptive activity in mouse hind paw assessed as inhibition of formalin-induced nociceptive behavior at 1 mg/kg, ip administered 15 mins prior to formalin challenge. Also noted: dose 1 mg/kg. The format is functional, organism-based. In outline: (§1)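 Mice received ip compound in 20% DMSO in 0.9% NaCl, groups of 8-10, one treatment per animal. Formalin (1.25% in saline, 30 μL) was injected into the dorsal hind paw 15 min later. A blinded observer timed lifting, favoring, licking, shaking and flinching over 0-10 min (early phase) and 20-60 min (late phase). Mean ± SEM; ANOVA with Dunnett's test.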

For data set [3], the system named is Mus musculus. Description: Antinociceptive activity in mouse hind paw assessed as inhibition of formalin-induced nociceptive behavior at 1 to 3 mg/kg, ip administered 15 mins prior to formalin challenge in presence of CB2 selective agonist JWH133. The format is functional, organism-based. The essentials: as §1
In data set [4] the test system is Mus musculus. As to the kind of experiment: Antinociceptive activity in mouse hind paw assessed as inhibition of formalin-induced nociceptive behavior at 1 to 3 mg/kg, ip administered 15 mins prior to formalin challenge. The format is functional, organism-based. In outline: as §1
In data set [5] the test system is Mus musculus. Description: Antinociceptive activity in mouse hind paw assessed as inhibition of formalin-induced nociceptive behavior at 3 mg/kg, ip administered 15 mins prior to formalin challenge. Also noted: dose 3 mg/kg. The format is functional, organism-based. In outline:
as §1

For data set [6], the target named is T1, Cannabinoid receptor 2. Description: Antagonist activity at human CB2 receptor expressed in CHO cells assessed as inhibition of forskolin-stimulated cAMP level by [35S]GTPgammaS binding assay. It is filed as functional, cell-based. In outline: (§2)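 CHO cells stably carrying human CB2 (DMEM/F12 with 10% FBS and G418 400 μg/mL, 37 °C, 5% CO2); membranes scraped and pelleted. [35S]GTPγS 0.1 nM with GDP 30 μM, 50 μg membrane protein, in Tris/NaCl/BSA buffer with 5 mM MgCl2, 1 mM DTT and 1 mM EDTA; 60 min at 30 °C. Nonspecific binding with 30 μM GTPγS. Filtration, then scintillation counting.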

Data set [7] concerns the target T1, Cannabinoid receptor 2. Description: Antagonist activity at human CB2 receptor expressed in CHO cells assessed as inhibition of forskolin-stimulated cAMP level up to 20 uM by [35S]GTPgammaS binding assay. The format is functional, cell-based. The essentials: as §2
For orientation: cAMP levels reflect the balance of adenylyl cyclase and phosphodiesterase activity.

The target in another data set is CYP3A4 (Homo sapiens, UniProt P08684). Description: Inhibition of CYP3A4 after 1 hr assessed as residual activity. It is filed as ADME. Particulars: read-out: Activity.
Chain of CYP3A4 (P08684 whole entry): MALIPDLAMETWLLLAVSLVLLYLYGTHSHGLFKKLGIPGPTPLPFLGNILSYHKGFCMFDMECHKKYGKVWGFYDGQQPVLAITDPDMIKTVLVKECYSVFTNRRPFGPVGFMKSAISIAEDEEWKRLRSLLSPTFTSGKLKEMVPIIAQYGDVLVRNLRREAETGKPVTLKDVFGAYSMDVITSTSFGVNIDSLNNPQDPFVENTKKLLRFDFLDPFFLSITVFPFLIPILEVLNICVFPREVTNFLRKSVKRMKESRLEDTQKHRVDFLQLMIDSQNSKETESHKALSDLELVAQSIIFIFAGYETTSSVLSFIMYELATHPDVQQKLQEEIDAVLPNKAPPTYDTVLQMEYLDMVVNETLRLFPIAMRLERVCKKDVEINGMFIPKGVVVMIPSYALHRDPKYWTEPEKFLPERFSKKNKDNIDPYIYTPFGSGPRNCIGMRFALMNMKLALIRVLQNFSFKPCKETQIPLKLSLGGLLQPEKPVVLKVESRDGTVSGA
Data set [8] deals with T1, Cannabinoid receptor 2. As to the kind of experiment: Antagonist activity at human CB2 receptor expressed in CHO cells assessed as inhibition of forskolin-stimulated cAMP level at < 100 uM by [35S]GTPgammaS binding assay. The format is functional, cell-based.

Active and inactive are the calls of the source. The calls are words filed in the database; no cut-off is given here.

Chain of Cannabinoid receptor 1 (P21554 whole entry): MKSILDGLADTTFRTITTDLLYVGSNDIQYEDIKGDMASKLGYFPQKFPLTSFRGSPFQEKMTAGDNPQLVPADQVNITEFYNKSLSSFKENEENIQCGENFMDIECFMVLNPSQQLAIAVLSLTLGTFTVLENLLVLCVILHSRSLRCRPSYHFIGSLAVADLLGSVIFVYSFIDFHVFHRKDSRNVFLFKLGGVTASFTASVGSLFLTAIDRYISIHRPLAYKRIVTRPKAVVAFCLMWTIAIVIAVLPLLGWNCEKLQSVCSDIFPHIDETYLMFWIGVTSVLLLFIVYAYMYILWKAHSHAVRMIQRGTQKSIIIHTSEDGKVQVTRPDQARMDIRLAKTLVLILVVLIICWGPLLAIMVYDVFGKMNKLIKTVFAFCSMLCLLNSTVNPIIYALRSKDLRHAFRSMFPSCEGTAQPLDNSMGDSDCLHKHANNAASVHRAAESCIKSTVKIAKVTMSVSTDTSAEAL

Regarding `CCCCCn1cc(C(=O)NC23CC4CC(CC(C4)C2)C3)c(=O)c2cc(-c3ccc(Cl)cc3)ccc21`, the inhibitory constant (Ki) (as a rule, the equilibrium dissociation constant of an inhibitor or competing ligand from its target) at Cannabinoid receptor 1 is over 10 µM; at Cannabinoid receptor 2 [1], 0.011 µM. In addition, the Selectivity Index in the data set filed under Homo sapiens was over 909.
The corresponding values for `CCCCCn1cc(C(=O)NC23CC4CC(CC(C4)C2)C3)c(=O)c2cc(-n3ccnc3)ccc21` are over 10 µM, 0.008 µM and over 1250.
The corresponding values for `CCCCCn1cc(C(=O)NC23CC4CC(CC(C4)C2)C3)c(=O)c2cc([S+]([O-])c3ccccc3)ccc21` (centres undefined) are 0.46 µM, 0.0732 µM and 6.
The matching figures for `CCCCCn1cc(C(=O)NC2CCCCC2)c(=O)c2cc(Br)ccc21`: 1.7 µM, 0.9 µM and 2.
Regarding `CCCCCn1cc(C(=O)NC23CC4CC(CC(C4)C2)C3)c(=O)c2cc(C3=CCCCC3)ccc21`, the Ki on Cannabinoid receptor 1 was over 10 µM; at Cannabinoid receptor 2 [1], 0.0083 µM. For the same molecule, the Selectivity Index in the data set listed under Homo sapiens is over 1200.
The corresponding values for `CCCCCn1cc(C(=O)NC23CC4CC(CC(C4)C2)C3)c(=O)c2cc(Cc3ccc(Cl)cc3Cl)ccc21` are over 10 µM, 3.88 µM and over 3.
The corresponding values for `CCCCCn1cc(C(=O)NC23CC4CC(CC(C4)C2)C3)c(=O)c2cc(-c3ccc(-c4ccccc4)cc3)ccc21` are over 10 µM, 0.181 µM and over 55.
Regarding `CCCCCn1cc(C(=O)NC23CC4CC(CC(C4)C2)C3)c(=O)c2cc(-c3ccc(F)cc3F)ccc21`, the Ki on Cannabinoid receptor 1 was over 10 µM; on Cannabinoid receptor 2 [1] it was 0.016 µM. Also, the Selectivity Index in the data set listed under Homo sapiens is over 625.
Consider `C=CCCn1cc(C(=O)NC23CC4CC(CC(C4)C2)C3)c(=O)c2cc(-c3ccco3)ccc21`, for which the Ki on Cannabinoid receptor 1 is over 10 µM; on Cannabinoid receptor 2 [1], 0.0044 µM. Besides, the Selectivity Index in the data set filed under Homo sapiens was over 2270.
The matching figures for `CCCCCn1cc(C(=O)NC23CC4CC(CC(C4)C2)C3)c(=O)c2cc(-c3cnn(CC(C)C)c3)ccc21`: 0.246 µM, 0.051 µM and 5.
Turning to `CCCCCn1cc(C(=O)NC23CC4CC(CC(C4)C2)C3)c(=O)c2cc(CC)ccc21`, the inhibition constant (Ki) at Cannabinoid receptor 1 worked out at 0.9 µM; on Cannabinoid receptor 2 [1], 0.0169 µM. In addition, in the data set listed under Homo sapiens, the Selectivity Index was 53.
The matching figures for `CCCCCn1cc(C(=O)NC23CC4CC(CC(C4)C2)C3)c(=O)c2cc(-c3cccs3)ccc21`: over 10 µM, 0.0023 µM and over 4350.
The matching figures for `CCCCCn1cc(C(=O)NC23CC4CC(CC(C4)C2)C3)c(=O)c2cc(S(=O)(=O)c3ccccc3)ccc21`: over 10 µM, 0.0659 µM and over 152.
On to `CCCCCn1cc(C(=O)NC23CC4CC(CC(C4)C2)C3)c(=O)c2cc(-c3cc(C)c(OC)c(C)c3)ccc21`, for which the Ki stood at 0.51 µM at Cannabinoid receptor 1 and 0.0215 µM at Cannabinoid receptor 2 [1]. The Selectivity Index in the data set listed under Homo sapiens came to 24.
The corresponding values for `CCCCCn1cc(C(=O)N[C@H]2C(C)(C)[C@H]3CC[C@]2(C)C3)c(=O)c2cc(Br)ccc21` are 0.0028 µM, 0.005 µM and 0.6.
Regarding `COc1ccc(C(=O)c2c(C)n(CCN3CCOCC3)c3cc(I)ccc23)cc1`, the Activity entry in the data set with Mus musculus [2] is “inactive”.
Turning to `C=CCn1cc(C(=O)NC23CC4CC(CC(C4)C2)C3)c(=O)c2cc(-c3ccco3)ccc21`, the results for the Ki on Cannabinoid receptor 1 and at Cannabinoid receptor 2 [1] were over 10 µM and 0.059 µM, respectively. Also, the Selectivity Index in the data set filed under Homo sapiens was over 169.
As to `CCCCCn1cc(C(=O)NC23CC4CC(CC(C4)C2)C3)c(=O)c2cc(-c3ccc(O)cc3)ccc21`, the results for the Ki on Cannabinoid receptor 1 and on Cannabinoid receptor 2 [1] were over 10 µM and 0.0042 µM, respectively. The Activity entry in the data set with Mus musculus [3] is “inactive”. Besides, the Selectivity Index in the data set filed under Homo sapiens is over 2380. In the data set with Mus musculus [4], the Activity entry is “Active”.
As for `C#Cc1ccc2c(c1)c(=O)c(C(=O)NC13CC4CC(CC(C4)C1)C3)cn2CCCCC`, the Ki was over 10 µM at Cannabinoid receptor 1 and 0.0088 µM at Cannabinoid receptor 2 [1]. The Selectivity Index in the data set listed under Homo sapiens is over 1140.
Consider `CCCCCn1cc(C(=O)NC23CC4CC(CC(C4)C2)C3)c(=O)c2cc(-c3ccc(C#N)cc3)ccc21`, for which the Ki at Cannabinoid receptor 1 is over 10 µM; at Cannabinoid receptor 2 [1], 0.0419 µM. Moreover, the Selectivity Index in the data set listed under Homo sapiens is over 239. In the data set with Mus musculus [4], the Activity result was “Active”.
As for `CCCCCn1cc(C(=O)NC23CC4CC(CC(C4)C2)C3)c(=O)c2cc(-c3ccc(Cl)s3)ccc21`, the Ki on Cannabinoid receptor 1 is over 10 µM; on Cannabinoid receptor 2 [1], 0.0448 µM. Also, the Selectivity Index in the data set listed under Homo sapiens was over 223.
The matching figures for `CCCCCn1cc(C(=O)NC23CC4CC(CC(C4)C2)C3)c(=O)c2cc(/C=C/c3ccccc3)ccc21`: over 10 µM, 0.0654 µM and over 153.
The matching figures for `CCCCCn1cc(C(=O)NC23CC4CC(CC(C4)C2)C3)c(=O)c2cc(-c3ccc4cc(OC)ccc4c3)ccc21`: 0.36 µM, 0.0526 µM and 7.
As to `C#CCn1cc(C(=O)NC23CC4CC(CC(C4)C2)C3)c(=O)c2cc(Br)ccc21`, the Ki on Cannabinoid receptor 1 worked out at 3.21 µM; on Cannabinoid receptor 2 [1] it was 0.0498 µM. For the same molecule, in the data set filed under Homo sapiens, the Selectivity Index amounted to 64.
In the case of `CCCCCn1cc(C(=O)NC23CC4CC(CC(C4)C2)C3)c(=O)c2cc(-c3ccc(OC)nc3)ccc21`, the Ki was over 10 µM on Cannabinoid receptor 1 and 0.0593 µM on Cannabinoid receptor 2 [1]. Moreover, the Selectivity Index in the data set filed under Homo sapiens was over 169.
The corresponding values for `CCCCCn1cc(C(=O)NN2CCCCC2)c(=O)c2cc(Br)ccc21` are 1.9 µM, 0.4 µM and 5.
The matching figures for `CCCCCn1cc(C(=O)NC23CC4CC(CC(C4)C2)C3)c(=O)c2cc(-c3c(C)noc3C)ccc21`: over 10 µM, 0.126 µM and over 80.
Regarding `CCCCCn1cc(C(=O)NC23CC4CC(CC(C4)C2)C3)c(=O)c2cc(CCc3ccccc3)ccc21`, the Activity entry in the data set with Mus musculus [5] was “inactive”. Also, the Ki at Cannabinoid receptor 1 is over 10 µM; on Cannabinoid receptor 2 [1] it was 0.0566 µM. In addition, the Selectivity Index in the data set listed under Homo sapiens is over 177.
For `CCCCCn1cc(C(=O)NC23CC4CC(CC(C4)C2)C3)c(=O)c2cc(C#Cc3ccccc3)ccc21`, the Ki on Cannabinoid receptor 1 is over 10 µM; at Cannabinoid receptor 2 [1], 0.343 µM. For the same molecule, the Selectivity Index in the data set filed under Homo sapiens is over 29.
Take `CCCCCn1cc(C(=O)NC23CC4CC(CC(C4)C2)C3)c(=O)c2cc(-c3ccco3)ccc21`: the Activity result at Cannabinoid receptor 2 [6] and in the data set on Mus musculus [4] was “Active” in each case. Besides, the Activity entry at Cannabinoid receptor 2 [7] is “inactive”. Moreover, the activity at 1 h at CYP3A4 stood at 4%. Besides, the Ki at Cannabinoid receptor 1 was over 10 µM; at Cannabinoid receptor 2 [1] it was 0.0007 µM. Moreover, the Selectivity Index in the data set listed under Homo sapiens was over 14300. Also, the Emax (usually the maximal effect, on the per cent scale that the assay sets) at Cannabinoid receptor 2 [8] was 13.9%.
`CCCCCn1cc(C(=O)NC23CC4CC(CC(C4)C2)C3)c(=O)c2cc(C3CCCCC3)ccc21`: the values for the Ki at Cannabinoid receptor 1 and on Cannabinoid receptor 2 [1] were over 10 µM and 0.0073 µM, respectively. In addition, in the data set with Mus musculus [3], the Activity entry was “Active”. Also, the Selectivity Index in the data set listed under Homo sapiens is over 1370. For the same molecule, the Activity result in the data set on Mus musculus [4] was “inactive”.
Regarding `CCCCCn1cc(C(=O)NC23CC4CC(CC(C4)C2)C3)c(=O)c2cc(I)ccc21`, the inhibition constant Ki on Cannabinoid receptor 1 was found to be 2.08 µM; at Cannabinoid receptor 2 [1], 0.0206 µM. Besides, in the data set filed under Homo sapiens, the Selectivity Index was found to be 101.
The matching figures for `CCCCCn1cc(C(=O)NC23CC4CC(CC(C4)C2)C3)c(=O)c2cc(-n3cccc3)ccc21`: 0.0297 µM, 0.0007 µM and 42.
The matching figures for `CCCCCn1cc(C(=O)N[C@H]2C(C)(C)[C@H]3CC[C@]2(C)C3)c(=O)c2cc(-c3ccco3)ccc21`: 0.48 µM, 0.0024 µM and 200.
The matching figures for `CCCCCn1cc(C(=O)NC23CC4CC(CC(C4)C2)C3)c(=O)c2cc(/C=C/C(C)(C)C)ccc21`: over 10 µM, 0.0716 µM and over 140.

The values above are taken from ChEMBL document CHEMBL1212935 (J Med Chem, 2010).
